# Measured values from ChEMBL document CHEMBL4321819, “Simple Structural Modifications Converting a Bona fide MDM2 PROTAC Degrader into a Molecular Glue Molecule: A Cautionary Tale in the Design of PROTAC Degraders” (J Med Chem, 2019).
# pIC50: −log10 of the molar value. Calls of active or inactive are those of the source. The calls are words filed in the database; no cut-off is given here.
# What was measured:
# [1] = test system: MDA-MB-231; test: Antiproliferative activity against human MDA-MB-231 cells assessed as cell growth inhibition after 4 days in presence of control siRNA for 2 days followed by compound treatment by WST-8 assay; type: functional, cell-based
# Summary of the method: (§1)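 MDA-MB-231 or MDA-MB-468 cells transfected for 2 days using Lipofectamine RNAiMAX with MDM2 siRNA, one of two CRBN siRNAs, or non-targeting control siRNA. Compound then added and growth read by WST-8 at 450 nm.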
# [2] = species: Homo sapiens; test: (§2) Antiproliferative activity against human RS4:11/IRMI-2 cells harboring p53 hotspot mutation Y236H/R249G assessed as cell growth inhibition after 4 days by WST-8 assay; type: functional, cell-based
# Summary of the method: (§3)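 Leukemia cells seeded at 10000–20000 cells/well, breast cancer lines at 5000–10000 cells/well. Serially diluted compound added, then 4 days at 37 °C, 5% CO2. Growth read with WST-8 reagent after at least 1 h, absorbance at 450 nm. RS4;11, MOLM-13 and breast lines were grown in RPMI 1640; MV-4-11 and HL-60 in IMDM; all with 10% FBS. Mean ± SE, at least three independent experiments.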
# [3] = test system: MDA-MB-468; test: Antiproliferative activity against human MDA-MB-468 cells assessed as cell growth inhibition after 4 days in presence of control siRNA for 3 days followed by compound treatment by WST-8 assay; type: functional, cell-based
# [4] = test system: MDA-MB-231; test: Antiproliferative activity against human MDA-MB-231 cells harboring mutant p53 assessed as cell growth inhibition without interaction with cereblon after 4 days by WST-8 assay; type: functional, cell-based; conditions: MDA-MB-231, 96 h
# [5] = target: T1, E3 ubiquitin-protein ligase Mdm2 (Homo sapiens, UniProt Q00987); test: Induction of MDM2 degradation in human RS4:11 cells assessed as upregulation of p53 at 1000 to 3000 nM after 1 hr by Western blot analysis; type: cell-based
# Summary of the method: (§4)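 Western blots of MDM2 and p53 protein were run on RS4;11 cells (wild-type p53) in RPMI 1640 with 10% FBS. 2×10^6 cells/well were treated at the indicated concentrations for 1 h or 2 h. Lysis was in ice-cold buffer with protease inhibitor, followed by probing with specific antibodies.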
# Target sequence in this assay (Q00987 whole entry, looked up): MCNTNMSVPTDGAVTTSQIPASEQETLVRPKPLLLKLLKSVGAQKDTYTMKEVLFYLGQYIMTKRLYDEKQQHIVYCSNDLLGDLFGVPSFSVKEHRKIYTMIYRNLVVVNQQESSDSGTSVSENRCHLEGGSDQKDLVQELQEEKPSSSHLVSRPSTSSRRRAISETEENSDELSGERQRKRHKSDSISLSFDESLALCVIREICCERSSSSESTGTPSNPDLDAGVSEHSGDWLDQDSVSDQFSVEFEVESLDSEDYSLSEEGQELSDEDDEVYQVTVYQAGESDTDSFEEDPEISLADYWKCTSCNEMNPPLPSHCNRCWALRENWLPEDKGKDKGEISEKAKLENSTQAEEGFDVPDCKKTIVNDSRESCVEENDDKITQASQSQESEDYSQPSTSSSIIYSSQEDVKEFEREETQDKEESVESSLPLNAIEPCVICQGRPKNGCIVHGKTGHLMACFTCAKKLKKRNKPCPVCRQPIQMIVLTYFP
# [6] = test system: MDA-MB-468; test: Antiproliferative activity against human MDA-MB-468 cells transfected with CRBN siRNA LQ-021086-11-0002 assessed as cell growth inhibition after 4 days by WST-8 assay; type: functional, cell-based; conditions: MDA-MB-468, 96 h; summary of the method: as §1
# [7] = test system: MDA-MB-231; test: Antiproliferative activity against human MDA-MB-231 cells transfected with MDM2 siRNA assessed as cell growth inhibition after 4 days by WST-8 assay; type: functional, cell-based; conditions: MDA-MB-231, 96 h; summary of the method: as §1
# [8] = test system: MDA-MB-231; test: Antiproliferative activity against human MDA-MB-231 cells harboring mutant p53 assessed as cell growth inhibition after 4 days by WST-8 assay; type: functional, cell-based; summary of the method: as §3
# [9] = test system: MDA-MB-468; test: Antiproliferative activity against human MDA-MB-468 cells assessed as cell growth inhibition after 4 days in presence of control siRNA for 2 days followed by compound treatment by WST-8 assay; type: functional, cell-based; summary of the method: as §1
# [10] = test system: MDA-MB-231; test: Antiproliferative activity against human MDA-MB-231 cells transfected with CRBN siRNA LQ-021086-10-0002 assessed as cell growth inhibition after 4 days by WST-8 assay; type: functional, cell-based; conditions: MDA-MB-231, 72 h, in the assay text read “after 3 days” for “after 4 days”; summary of the method: as §1
# [11] = target: T2, Protein cereblon/Eukaryotic peptide chain release factor GTP-binding subunit ERF3A/DNA damage-binding protein 1/Cullin-4A (Homo sapiens) (UniProt Q96SW2+Q16531+Q13619+P15170); test: Protac activity at GSPT1/CUL4/DDB1/CRBN in human RS4:11 cells expressing wild type p53 assessed as decrease in GSPT1 protein level after 2 hrs by Western blot analysis; type: cell-based
# Summary of the method: (§5)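 RS4;11 (wild-type p53) or RS4;11/IRMI-2 (MDM2 inhibitor-resistant derivative, mutant p53) cells kept in RPMI 1640 with 10% FBS at 37 °C, 5% CO₂. 2×10^6 cells/well treated at the indicated concentrations and times, then lysed in ice-cold lysis buffer with protease inhibitor. GSPT1 detected by Western blot with a specific antibody.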
# [12] = test system: MDA-MB-468; test: Antiproliferative activity against human MDA-MB-468 cells harboring mutant p53 assessed as cell growth inhibition without interaction with cereblon after 4 days by WST-8 assay; type: functional, cell-based; conditions: MDA-MB-468, 96 h
# [13] = target: T1, E3 ubiquitin-protein ligase Mdm2; test: Induction of MDM2 degradation in human RS4:11 cells assessed as upregulation of MDM2 at 1000 to 3000 nM after 1 hr by Western blot analysis; type: cell-based; summary of the method: as §4
# Target sequence in this assay (Q00987 whole entry, looked up): as above
# [14] = test system: RS4-11; test: Antiproliferative activity against human RS4:11 cells expressing wild type p53 assessed as cell growth inhibition without interaction with cereblon after 4 days by WST-8 assay; type: functional, cell-based; conditions: RS4-11, 96 h; summary of the method: as §3
# [15] = Antiproliferative activity against human RS4:11/IRMI-2 cells harboring p53 hotspot mutation Y236H/R249G assessed as MDM2-independent cell growth inhibition after 4 days by WST-8 assay; type: functional, cell-based; conditions: RS4-11, 96 h; summary of the method: as §3
# [16] = test system: MDA-MB-231; test: Antiproliferative activity against human MDA-MB-231 cells assessed as cell growth inhibition after 4 days in presence of control siRNA for 3 days followed by compound treatment by WST-8 assay; type: functional, cell-based
# [17] = test system: RS4-11; test: Antiproliferative activity against human RS4:11 cells expressing wild type p53 assessed as MDM2-independent cell growth inhibition after 4 days by WST-8 assay; type: functional, cell-based; conditions: RS4-11, 96 h; summary of the method: as §3
# [18] = test system: MDA-MB-468; test: Antiproliferative activity against human MDA-MB-468 cells transfected with CRBN siRNA LQ-021086-10-0002 assessed as cell growth inhibition after 4 days by WST-8 assay; type: functional, cell-based; conditions: MDA-MB-468, 96 h; summary of the method: as §1
# [19] = Antiproliferative activity against human RS4:11/IRMI-2 cells harboring p53 hotspot mutation Y236H/R249G assessed as cell growth inhibition without interaction with cereblon after 4 days by WST-8 assay; type: functional, cell-based; conditions: RS4-11, 96 h; summary of the method: as §3
# [20] = test system: MDA-MB-468; test: Antiproliferative activity against human MDA-MB-468 cells harboring mutant p53 assessed as cell growth inhibition after 4 days by WST-8 assay; type: functional, cell-based; summary of the method: as §3
# [21] = test system: MOLM-13; test: Antiproliferative activity against human MOLM13 cells expressing wild type p53 assessed as cell growth inhibition after 4 days by WST-8 assay; type: functional, cell-based; conditions: MOLM-13, 96 h; summary of the method: as §3
# [22] = test system: MDA-MB-231; test: Antiproliferative activity against human MDA-MB-231 cells transfected with CRBN siRNA LQ-021086-11-0002 assessed as cell growth inhibition after 4 days by WST-8 assay; type: functional, cell-based; conditions: MDA-MB-231, 96 h; summary of the method: as §1
# [23] = test system: MV4-11; test: Antiproliferative activity against human MV4-11 cells expressing wild type p53 assessed as cell growth inhibition after 4 days by WST-8 assay; type: functional, cell-based; conditions: MV4-11, 96 h; summary of the method: as §3
# [24] = test system: RS4-11; test: Antiproliferative activity against human RS4:11 cells expressing wild type p53 assessed as cell growth inhibition after 4 days by WST-8 assay; type: functional, cell-based; conditions: RS4-11, 96 h; summary of the method: as §3
# [25] = target: T2, Protein cereblon/Eukaryotic peptide chain release factor GTP-binding subunit ERF3A/DNA damage-binding protein 1/Cullin-4A (Homo sapiens); test: Protac activity at GSPT1/CUL4/DDB1/CRBN in human RS4:11/IRMI-2 cells harboring p53 hotspot mutation Y236H/R249G assessed as decrease in GSPT1 protein level after 2 hrs by Western blot analysis; type: cell-based; summary of the method: as §5
# [26] = test system: MDA-MB-468; test: Antiproliferative activity against human MDA-MB-468 cells transfected with MDM2 siRNA assessed as cell growth inhibition after 4 days by WST-8 assay; type: functional, cell-based; conditions: MDA-MB-468, 96 h; summary of the method: as §1
# [27] = test system: HL-60; test: Antiproliferative activity against human HL60 cells with lack of p53 assessed as cell growth inhibition after 4 days by WST-8 assay; type: functional, cell-based; summary of the method: as §3
# [28] = target: T1, E3 ubiquitin-protein ligase Mdm2; test: Displacement of PMDM6-F fluorescent probe from human recombinant His-tagged MDM2 (1 to 118 residues) after 15 mins by fluorescence polarization assay
# Summary of the method: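 Recombinant human His-tagged MDM2 (residues 1–118) with a FAM-labelled p53-based peptide as fluorescent probe; competitive fluorescence-polarization binding. Mean ± standard error from at least three independent experiments.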
# Target sequence in this assay (Q00987 whole entry): as the sequence (Q00987 whole entry, looked up) above
# [29] = as §2; type: functional, cell-based; conditions: RS4-11, 96 h; summary of the method: as §3
# [30] = target: Eukaryotic peptide chain release factor GTP-binding subunit ERF3A (Homo sapiens, UniProt P15170); test: Induction of GSPT1 degradation in human RS4:11 cells measured after 24 hrs by Western blot analysis; type: cell-based
# [31] = target: T2, Protein cereblon/Eukaryotic peptide chain release factor GTP-binding subunit ERF3A/DNA damage-binding protein 1/Cullin-4A (Homo sapiens); test: Protac activity at GSPT1/CUL4/DDB1/CRBN in human RS4:11 cells expressing wild type p53 assessed as decrease in GSPT1 protein level at 1 to 3 uM after 24 hrs by Western blot analysis; type: cell-based; summary of the method: as §5
# [32] = target: T2, Protein cereblon/Eukaryotic peptide chain release factor GTP-binding subunit ERF3A/DNA damage-binding protein 1/Cullin-4A (Homo sapiens); test: Protac activity at GSPT1/CUL4/DDB1/CRBN in human RS4:11/IRMI-2 cells harboring p53 hotspot mutation Y236H/R249G assessed as decrease in GSPT1 protein level at 1 to 3 uM after 24 hrs by Western blot analysis; type: cell-based; summary of the method: as §5
# T2 sequence (P15170 whole entry, looked up): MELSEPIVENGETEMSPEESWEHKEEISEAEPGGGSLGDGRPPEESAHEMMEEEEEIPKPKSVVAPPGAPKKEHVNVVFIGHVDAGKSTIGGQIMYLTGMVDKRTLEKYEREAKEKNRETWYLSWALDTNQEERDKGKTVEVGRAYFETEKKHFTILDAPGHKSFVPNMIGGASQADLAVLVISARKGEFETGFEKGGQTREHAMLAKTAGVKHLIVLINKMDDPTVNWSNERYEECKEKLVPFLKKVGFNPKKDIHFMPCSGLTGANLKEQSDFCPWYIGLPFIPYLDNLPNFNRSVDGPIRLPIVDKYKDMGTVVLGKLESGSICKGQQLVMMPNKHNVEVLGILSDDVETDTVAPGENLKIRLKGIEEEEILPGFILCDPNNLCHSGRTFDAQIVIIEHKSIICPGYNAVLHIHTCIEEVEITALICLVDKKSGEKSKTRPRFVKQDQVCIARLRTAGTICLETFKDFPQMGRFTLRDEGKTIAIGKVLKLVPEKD
# T2 sequence (Q13619 whole entry, looked up): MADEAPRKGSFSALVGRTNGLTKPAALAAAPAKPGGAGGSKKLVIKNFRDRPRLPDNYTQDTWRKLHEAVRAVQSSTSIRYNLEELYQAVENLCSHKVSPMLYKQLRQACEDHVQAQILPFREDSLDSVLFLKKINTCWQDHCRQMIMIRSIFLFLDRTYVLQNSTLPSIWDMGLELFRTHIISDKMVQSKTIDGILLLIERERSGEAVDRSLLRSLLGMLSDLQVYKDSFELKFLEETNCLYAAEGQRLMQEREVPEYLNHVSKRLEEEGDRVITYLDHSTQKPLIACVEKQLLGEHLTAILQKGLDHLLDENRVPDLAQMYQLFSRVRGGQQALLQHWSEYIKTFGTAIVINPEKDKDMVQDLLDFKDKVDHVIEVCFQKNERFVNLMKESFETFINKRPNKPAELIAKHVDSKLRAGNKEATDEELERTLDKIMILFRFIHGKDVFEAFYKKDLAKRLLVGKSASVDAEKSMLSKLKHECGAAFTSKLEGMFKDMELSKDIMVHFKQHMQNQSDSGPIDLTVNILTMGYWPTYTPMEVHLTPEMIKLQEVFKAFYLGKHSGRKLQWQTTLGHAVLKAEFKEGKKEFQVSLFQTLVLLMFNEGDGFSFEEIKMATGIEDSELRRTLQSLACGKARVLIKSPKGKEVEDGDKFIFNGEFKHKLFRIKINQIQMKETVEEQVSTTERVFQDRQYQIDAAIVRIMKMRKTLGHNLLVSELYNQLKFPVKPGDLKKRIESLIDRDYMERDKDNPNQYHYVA
# T2 sequence (Q16531 whole entry, looked up): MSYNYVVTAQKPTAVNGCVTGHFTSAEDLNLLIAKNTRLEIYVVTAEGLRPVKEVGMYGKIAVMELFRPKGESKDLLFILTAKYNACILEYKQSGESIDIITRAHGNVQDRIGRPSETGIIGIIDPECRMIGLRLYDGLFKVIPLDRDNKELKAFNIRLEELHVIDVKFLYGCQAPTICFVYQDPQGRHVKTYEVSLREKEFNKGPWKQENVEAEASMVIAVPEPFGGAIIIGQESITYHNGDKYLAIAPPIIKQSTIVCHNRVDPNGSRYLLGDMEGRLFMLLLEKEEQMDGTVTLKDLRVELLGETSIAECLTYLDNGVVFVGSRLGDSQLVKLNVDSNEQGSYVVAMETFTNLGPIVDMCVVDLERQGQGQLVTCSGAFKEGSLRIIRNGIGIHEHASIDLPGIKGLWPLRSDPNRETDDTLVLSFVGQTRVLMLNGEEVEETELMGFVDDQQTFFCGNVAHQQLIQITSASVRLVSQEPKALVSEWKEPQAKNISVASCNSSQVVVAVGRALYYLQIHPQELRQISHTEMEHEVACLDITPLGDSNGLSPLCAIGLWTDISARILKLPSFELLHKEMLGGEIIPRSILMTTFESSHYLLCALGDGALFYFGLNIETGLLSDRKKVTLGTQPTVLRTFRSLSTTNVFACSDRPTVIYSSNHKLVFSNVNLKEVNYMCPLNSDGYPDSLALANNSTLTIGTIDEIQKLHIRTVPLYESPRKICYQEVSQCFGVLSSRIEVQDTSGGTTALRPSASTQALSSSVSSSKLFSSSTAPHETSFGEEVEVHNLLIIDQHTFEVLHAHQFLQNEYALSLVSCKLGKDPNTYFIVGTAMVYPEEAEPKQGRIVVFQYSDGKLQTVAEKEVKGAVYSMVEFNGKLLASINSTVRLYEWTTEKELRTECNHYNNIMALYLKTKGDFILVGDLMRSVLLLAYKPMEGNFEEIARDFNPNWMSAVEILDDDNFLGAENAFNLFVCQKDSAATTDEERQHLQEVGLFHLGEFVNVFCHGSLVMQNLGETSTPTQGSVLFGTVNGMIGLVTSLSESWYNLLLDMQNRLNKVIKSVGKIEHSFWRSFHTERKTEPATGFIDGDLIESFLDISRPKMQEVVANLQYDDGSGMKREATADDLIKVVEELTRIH
# T2 sequence (Q96SW2 whole entry, looked up): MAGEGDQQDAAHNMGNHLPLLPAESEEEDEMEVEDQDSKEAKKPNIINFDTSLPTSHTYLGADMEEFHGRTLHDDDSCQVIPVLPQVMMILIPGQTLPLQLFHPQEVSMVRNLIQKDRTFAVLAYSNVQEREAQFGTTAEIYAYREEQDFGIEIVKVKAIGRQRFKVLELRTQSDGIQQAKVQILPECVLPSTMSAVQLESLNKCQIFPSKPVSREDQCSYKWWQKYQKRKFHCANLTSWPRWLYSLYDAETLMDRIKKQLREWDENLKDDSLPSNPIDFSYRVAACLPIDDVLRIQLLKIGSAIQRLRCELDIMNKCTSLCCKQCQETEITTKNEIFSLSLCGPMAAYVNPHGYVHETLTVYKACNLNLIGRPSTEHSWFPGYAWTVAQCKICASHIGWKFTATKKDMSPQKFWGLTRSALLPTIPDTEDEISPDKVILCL
# Chain of Eukaryotic peptide chain release factor GTP-binding subunit ERF3A (P15170 whole entry): as the sequence (P15170 whole entry, looked up) above
smiles,measurement,setting,value
CNC(=O)[C@@H]1NC2(CCCCC2)[C@@]2(C(=O)Nc3cc(Cl)ccc32)[C@H]1c1cccc(Cl)c1F,pIC50,[1],< 5.00
same,growth inhibition (GI),[2],inactive
same,pIC50,[3],< 5.52
same,pIC50,[4],< 5.00
same,Activity,[5],Active
same,pIC50,[6],< 5.52
same,pIC50,[7],< 5.00
same,growth inhibition (GI),[8],inactive
same,pIC50,[9],< 5.00
same,pIC50,[10],< 5.52
same,Activity,[11],inactive
same,pIC50,[12],< 5.00
same,Activity,[13],inactive
same,pIC50,[14],5.95
same,pIC50,[15],< 5.00
same,pIC50,[16],< 5.52
same,pIC50,[17],5.83
same,pIC50,[18],< 5.52
same,pIC50,[19],5.02
same,growth inhibition (GI),[20],inactive
same,pIC50,[21],5.91
same,pIC50,[22],< 5.52
same,pIC50,[23],6.05
same,pIC50,[24],6.17
same,Activity,[25],inactive
same,pIC50,[26],< 5.00
same,growth inhibition (GI),[27],inactive
same,pIC50,[28],7.32
O=C1CCC(N2Cc3c(CCCOCCOCCNC(=O)[C@@H]4NC5(CCCCC5)[C@@]5(C(=O)Nc6cc(Cl)ccc65)[C@H]4c4cccc(Cl)c4F)cccc3C2=O)C(=O)N1 (stereo not given in full),pIC50,[29],8.31
same,Activity,[11],Active
same,DC50,[30],1.2 nM
same,pIC50,[24],8.31
same,Activity,[25],Active
O=C1CCC(N2Cc3c(CCCOCCOCCOCCNC(=O)[C@@H]4NC5(CCCCC5)[C@@]5(C(=O)Nc6cc(Cl)ccc65)[C@H]4c4cccc(Cl)c4F)cccc3C2=O)C(=O)N1 (stereo not given in full),pIC50,[29],7.96
same,Activity,[11],Active
same,pIC50,[24],8.00
same,Activity,[25],Active
O=C1CCC(N2Cc3c(CCCCCNC(=O)[C@@H]4NC5(CCCCC5)[C@@]5(C(=O)Nc6cc(Cl)ccc65)[C@H]4c4ccccc4)cccc3C2=O)C(=O)N1 (stereo not given in full),pIC50,[15],7.65
same,pIC50,[17],7.65
same,pIC50,[28],< 4.70
O=C1CCC(N2Cc3c(CCCCNC(=O)[C@@H]4NC5(CCCCC5)[C@@]5(C(=O)Nc6cc(Cl)ccc65)[C@H]4c4cccc(Cl)c4F)cccc3C2=O)C(=O)N1 (stereo not given in full),pIC50,[29],8.59
same,Activity,[11],Active
same,DC50,[30],1.1 nM
same,pIC50,[24],8.60
same,Activity,[25],Active
O=C1CCC(N2Cc3c(NC(=O)[C@@H]4NC5(CCCCC5)[C@@]5(C(=O)Nc6cc(Cl)ccc65)[C@H]4c4cccc(Cl)c4F)cccc3C2=O)C(=O)N1 (stereo not given in full),pIC50,[29],5.59
same,Activity,[31],Active
same,Activity,[32],Active
same,DC50,[30],2300 nM
same,pIC50,[24],6.12
